Results published in ChEMBL document CHEMBL1121694, “2-(Aminomethyl)phenols, a new class of saluretic agents. 3. Effects of functional group reorientation and modification” (1981).

Tests used:
Canis familiaris [1] = experiment: Tested for the saluretic property in dogs after intravenous administration of 5 mg/kg; 0-99 micro equivalents of Na+ excreted per minute; type: functional, Canis lupus familiaris
How it was run: (§1)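 Each dog score comes from one animal (body weight 15.2-21 kg) given the dose as a single stat administration. The standard dose is 5 mg/kg unless another is designated. Protocol and scoring system are referenced to earlier work.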

Rattus norvegicus = experiment: Evaluated for the saluretic property in rats after oral administration; score represents micro equivalents of Na+ excreted at a given mg/kg dose; type: functional
How it was run: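 The score is the geometric mean of three animals per cage, with three cages per dose. Protocol and scoring system are referenced to earlier work.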

Canis familiaris [2] = experiment: Compound was tested for the saluretic property in dogs after intravenous administration of 1 mg/kg; >900 micro equivalents of Na+ excreted per minute; type: functional, Canis lupus familiaris; how it was run: as §1
Canis familiaris [3] = experiment: Compound was tested for the saluretic property in dogs after intravenous administration of 5 mg/kg; 100-249 micro equivalents of Na+ excreted per minute; type: functional, Canis lupus familiaris
Canis familiaris [4] = experiment: Compound was tested for the saluretic property in dogs after intravenous administration of 10 mg/kg; type: functional, Canis lupus familiaris; how it was run: as §1
Canis familiaris [5] = experiment: Compound was evaluated for the saluretic property in dog after iv administration; score represents micro equivalents of Na+ excreted at a given mg/kg dose; type: functional, Canis lupus familiaris; how it was run: as §1
Canis familiaris [6] = experiment: Compound was tested for the saluretic property in dogs after intravenous administration of 5 mg/kg; activity above 5 mg/kg; type: functional, organism-based; details: Canis lupus familiaris; how it was run: as §1
Canis familiaris [7] = experiment: Compound was tested for the saluretic property in dogs after intravenous administration of 5 mg/kg; 600-799 micro equivalents of Na+ excreted per minute; type: functional, Canis lupus familiaris; how it was run: as §1
Canis familiaris [8] = experiment: Compound was tested for the saluretic property in dogs after intravenous administration of 5 mg/kg; 800-899 micro equivalents of Na+ excreted at a given mg/kg dose; type: functional, Canis lupus familiaris; how it was run: as §1
Canis familiaris [9] = experiment: Compound was tested for the saluretic property in dogs after intravenous administration of 5 mg/kg; >900 micro equivalents of Na+ excreted per minute; type: functional, Canis lupus familiaris; how it was run: as §1

Which results are given for Cl.NCc1cc(Cl)c(O)c(Cl)c1Cl?
Score (Canis familiaris [1]): 0; Score (Rattus norvegicus): 0

With NS(=O)(=O)c1c(O)c(Cl)cc(Cl)c1Cl as the molecule, how does the Score (Rattus norvegicus) read?
The Score was 0.

What does the source list for NS(=O)(=O)c1cc(C(=O)O)c(NCc2ccco2)cc1Cl [FUROSEMIDE]?
Score (Canis familiaris [2]): 6; Score (Rattus norvegicus): 3

For O=Cc1c(O)c(Cl)cc(Cl)c1Cl, which Score (Canis familiaris [1]) is on record?
Its Score is 0.

What about the Score (Rattus norvegicus) of the same molecule?
Its Score is 0.

How did the Score (Canis familiaris [3]) turn out when Cl.NCCc1c(O)c(Cl)cc(Cl)c1Cl was run?
The Score was 1.

What about the Score (Rattus norvegicus) of the same molecule?
The Score was 1.

NCc1c(Cl)cc(Cl)c(O)c1Cl was tested. Which Score (Canis familiaris [4]) did it give?
Its Score is 0.

And the Score (Rattus norvegicus)?
Its Score is 0.

Which Score (Canis familiaris [5]) does the source give for CC(C)(C)c1cc(Cl)c(O)c(CCCN)c1 here?
The Score was 0.

Which results are given for NS(=O)(=O)c1cc2c(cc1Cl)NCNS2(=O)=O [HYDROCHLOROTHIAZIDE]?
Score (Canis familiaris [3]): 1; Score (Rattus norvegicus): 2

How did the Score (Canis familiaris [6]) turn out when NCc1cc(Cl)cc(Cl)c1O was run?
Its Score is “activity above 5 mg/kg”.

And the Score (Rattus norvegicus)?
The Score was 2.

Which Score (Canis familiaris [1]) does the source give for COc1c(Cl)c(O)c(C(=O)O)c(OC)c1Cl here?
Its Score is 0.

And the Score (Rattus norvegicus)?
Its Score is 0.

Which results are given for CC(C)(C)c1cc(I)c(O)c(CN)c1.Cl?
Score (Canis familiaris [7]): 4; Score (Rattus norvegicus): 6

For O=C(O)c1c(O)c(Cl)cc(Cl)c1Cl, which Score (Rattus norvegicus) is on record?
Its Score is 0.

What does the source list for OCc1c(O)c(Cl)cc(Cl)c1Cl?
Score (Canis familiaris [1]): 0; Score (Rattus norvegicus): 0

Which Score (Canis familiaris [1]) does the source give for Cl.NCc1c(N)c(Cl)cc(Cl)c1Cl here?
The Score was 0.

Cl.NCc1c(O)c(Cl)cc(Cl)c1Cl was tested. Which Score (Canis familiaris [8]) did it give?
Its Score is 5.

What about the Score (Rattus norvegicus) of the same molecule?
The Score was 3.

Which Score (Canis familiaris [9]) does the source give for CC(C)(C)c1cc(Cl)c(O)c(CN)c1.Cl here?
Its Score is 6.

And the Score (Rattus norvegicus)?
The Score was 6.

How did the Score (Rattus norvegicus) turn out when Nc1c(O)c(Cl)cc(Cl)c1Cl was run?
The Score was 0.

Which results are given for COc1c(Cl)c(O)c(C=O)c(OC)c1Cl?
Score (Canis familiaris [1]): 0; Score (Rattus norvegicus): 0

For CC(C)(C)c1cc(I)c(O)c(C(=O)O)c1, which Score (Canis familiaris [3]) is on record?
The Score was 1.

And the Score (Rattus norvegicus)?
Its Score is 0.

With COc1c(Cl)c(O)c(CN)c(OC)c1Cl.Cl as the molecule, how does the Score (Canis familiaris [9]) read?
The Score was 6.

And the Score (Rattus norvegicus)?
Its Score is 5.

Cl.NCc1cc(Cl)cc(Cl)c1 was tested. Which Score (Canis familiaris [1]) did it give?
The Score was 0.

And the Score (Rattus norvegicus)?
The Score was 0.

Which results are given for Cl.NCC(O)c1c(O)c(Cl)cc(Cl)c1Cl (centres undefined)?
Score (Canis familiaris [3]): 1; Score (Rattus norvegicus): 0
